The source made the active and inactive calls. No cut-off for these calls is given here.
Assays:
[1] = biological target: T1, Protein deacetylase HDAC6 (Homo sapiens, UniProt Q9UBN7); assay: Inhibition of recombinant HDAC6 expressed in HEK293 cells using variable substrate concentration by Lineweaver-Burke plot; assay type: cell-based
T1 sequence (Q9UBN7 whole entry): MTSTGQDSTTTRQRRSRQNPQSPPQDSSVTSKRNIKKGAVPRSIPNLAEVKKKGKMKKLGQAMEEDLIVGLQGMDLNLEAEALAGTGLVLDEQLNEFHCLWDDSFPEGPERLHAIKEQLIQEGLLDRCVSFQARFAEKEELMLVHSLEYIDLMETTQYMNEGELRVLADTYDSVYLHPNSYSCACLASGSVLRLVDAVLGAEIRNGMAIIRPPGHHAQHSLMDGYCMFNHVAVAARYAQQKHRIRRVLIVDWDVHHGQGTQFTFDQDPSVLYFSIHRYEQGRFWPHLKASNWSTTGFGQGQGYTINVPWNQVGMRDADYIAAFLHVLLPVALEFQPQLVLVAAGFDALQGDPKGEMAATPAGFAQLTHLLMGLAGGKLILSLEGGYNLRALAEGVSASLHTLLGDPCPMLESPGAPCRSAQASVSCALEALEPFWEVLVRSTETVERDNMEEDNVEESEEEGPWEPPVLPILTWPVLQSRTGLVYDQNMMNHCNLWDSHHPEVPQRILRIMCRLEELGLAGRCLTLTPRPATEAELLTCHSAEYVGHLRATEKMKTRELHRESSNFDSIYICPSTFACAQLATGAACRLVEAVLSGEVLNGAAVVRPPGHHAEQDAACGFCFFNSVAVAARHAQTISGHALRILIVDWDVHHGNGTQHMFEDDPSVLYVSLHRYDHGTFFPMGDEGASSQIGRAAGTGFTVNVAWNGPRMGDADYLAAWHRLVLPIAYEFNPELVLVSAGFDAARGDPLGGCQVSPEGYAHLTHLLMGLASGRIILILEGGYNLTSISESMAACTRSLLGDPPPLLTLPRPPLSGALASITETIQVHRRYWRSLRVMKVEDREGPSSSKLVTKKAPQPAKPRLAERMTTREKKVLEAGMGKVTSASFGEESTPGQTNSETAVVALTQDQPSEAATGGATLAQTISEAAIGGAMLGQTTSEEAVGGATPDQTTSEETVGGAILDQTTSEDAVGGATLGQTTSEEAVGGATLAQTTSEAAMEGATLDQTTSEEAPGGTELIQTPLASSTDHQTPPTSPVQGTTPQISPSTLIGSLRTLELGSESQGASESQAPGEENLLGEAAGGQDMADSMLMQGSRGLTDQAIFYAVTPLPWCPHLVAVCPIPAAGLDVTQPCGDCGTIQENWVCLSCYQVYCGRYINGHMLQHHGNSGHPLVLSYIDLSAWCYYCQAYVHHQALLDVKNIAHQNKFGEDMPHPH
Method in brief: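 Inhibitor was used at 1/4, 1/2, 1, 2 and 4 times the IC50-derived concentration. Ki was obtained from Lineweaver-Burk plots, with y-axis intersection indicating substrate competition.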

[2] = biological target: T2, Histone deacetylase (Homo sapiens) (UniProt Q13547+O15379+Q9UBN7+Q92769+Q9UQL6+Q8WUI4+Q9BY41+Q96DB2+P56524+Q9UKV0+Q969S8); assay: Inhibition of nuclear HDAC isolated from human HeLa cells at 32 uM; assay type: cell-free
[3] = biological target: T3, Protein deacetylase HDAC6 (Homo sapiens) (UniProt Q9UBN7); assay: Inhibition of recombinant HDAC6 expressed in HEK293 cells at 32 uM; assay type: cell-based
T3 sequence (whole entry): T1 sequence (Q9UBN7 whole entry)

HeLa [4] = assay: Cytotoxicity against human HeLa cells at 50 uM after 72 hrs by alamar blue assay; assay type: functional
Histone deacetylase [5] = assay: Inhibition of HDAC in human HeLa cells assessed as induction of histone H3 hyperacetylation after 24 hrs; assay type: cell-based
Histone deacetylase 1 = Histone deacetylase 1 (Homo sapiens, UniProt Q13547); assay: Inhibition of recombinant HDAC1 expressed in HEK293 cells; assay type: cell-based
Sequence of Histone deacetylase 1 (Q13547 whole entry): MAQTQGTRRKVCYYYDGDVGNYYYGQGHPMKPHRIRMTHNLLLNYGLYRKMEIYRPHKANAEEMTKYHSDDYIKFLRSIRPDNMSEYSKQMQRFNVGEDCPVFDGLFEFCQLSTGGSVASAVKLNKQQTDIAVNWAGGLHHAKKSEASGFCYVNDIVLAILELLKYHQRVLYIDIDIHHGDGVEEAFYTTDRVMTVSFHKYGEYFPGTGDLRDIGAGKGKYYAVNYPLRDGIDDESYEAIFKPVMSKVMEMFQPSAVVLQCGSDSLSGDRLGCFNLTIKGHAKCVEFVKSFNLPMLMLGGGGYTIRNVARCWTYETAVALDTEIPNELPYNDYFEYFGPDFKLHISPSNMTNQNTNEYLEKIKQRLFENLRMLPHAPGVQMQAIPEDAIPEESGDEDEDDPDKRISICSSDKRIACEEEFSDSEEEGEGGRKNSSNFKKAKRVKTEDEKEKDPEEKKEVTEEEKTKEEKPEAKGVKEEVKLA

[6] = biological target: T1, Protein deacetylase HDAC6; assay: Inhibition of recombinant HDAC6 expressed in HEK293 cells; assay type: cell-based
Histone deacetylase [7] = assay: Inhibition of nuclear HDAC isolated from human HeLa cells; assay type: cell-based
HeLa [8] = assay: Cytotoxicity against human HeLa cells after 72 hrs by alamar blue assay; assay type: functional, cell-based
Method in brief: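 HeLa cells were seeded at densities allowing growth through 72 h of compound exposure at 37 °C, 5% CO2. Viability was read by Alamar Blue (resazurin) reduction. Replicate assays were averaged, and IC50 was taken from concentration-effect curves.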

Histone deacetylase [9] = assay: Inhibition of HDAC in human HeLa cells; assay type: cell-based
RKO [10] = assay: Induction of apoptosis in human RKO cells at 10 uM after 24 hrs by flow cytometry
RKO [11] = assay: Cytotoxicity against arrested non proliferative human RKO cells after 24 hrs; assay type: functional, cell-based; details: in the assay text read “after 72 hrs” for “after 24 hrs”
Method in brief: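 Alamar Blue (resazurin) read-out of metabolic activity. RKO p21waf1 transfectant cells were arrested by inducing p21waf1 with 10 µM ponasterone A for 24 h, then seeded at 2 × 10^4 cells/well and treated with compound. IC50 was taken from the concentration-effect curve.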

RKO [12] = assay: Induction of apoptosis in human RKO cells assessed as accumulation at subG1 phase by flow cytometry; assay type: functional, cell-based
Method in brief: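 RKO cells were seeded at 5 × 10^5 per 10 cm dish and grown for 24 h in log phase. They were then exposed to compound at 1 and 10 µM for 24 h. Flow cytometry assigned cells to subG1 (apoptosis), G1 (2N), S and G2/M (4N).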

[13] = biological target: T2, Histone deacetylase (Homo sapiens); assay: Inhibition of HDAC in human RKO cells assessed as induction of histone H3 lysine 1 to 20 hyperacetylation at 1 to 10 uM after 24 hrs by Western blotting; assay type: cell-based
Method in brief: (§1)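 RKO cells were treated for 24 h with compound at 1, 3 and 10 µM. Lysates were run on SDS-PAGE and Western blots probed for histone H3 S10 phosphorylation and histone H3 K1-20 acetylation, with β-actin reprobe as control.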

[14] = biological target: T2, Histone deacetylase (Homo sapiens); assay: Inhibition of HDAC in human RKO cells assessed as induction of histone H3 serine 10 phosphorylation at 1 to 10 uM after 24 hrs by Western blotting; assay type: cell-based; method in brief: as §1

| SMILES | Ki [1] | inhibition [2] | inhibition [3] | inhibition at 50 µM (HeLa [4]) | EC50 (Histone deacetylase [5]) | IC50 (Histone deacetylase 1) | IC50 [6] | IC50 (Histone deacetylase [7]) | IC50 (HeLa [8]) | IC50 (Histone deacetylase [9]) | Activity (RKO [10]) | Activity (RKO [11]) | Activity (RKO [12]) | Activity [13] | Activity [14] |
| --- | --- | --- | --- | --- | --- | --- | --- | --- | --- | --- | --- | --- | --- | --- | --- |
| CCSC(=S)SCC(=O)c1ccn(S(=O)(=O)c2ccccc2)c1 | 140 nM | – | – | – | – | – | – | – | – | – | – | – | – | – | – |
| CCSC(=S)NCC(=O)c1ccc(OC)cc1 | – | -3% | -8% | 26% | – | – | – | – | – | – | – | – | – | – | – |
| CCSC(=S)SCC(=O)c1ccc(CC(=O)Nc2ccc(OC)cc2)s1 | – | – | – | – | 760 nM | 251 nM | 116 nM | 10 nM | 6610 nM | 7530 nM | – | – | – | – | – |
| CCSC(=S)SCC(=O)c1ccc(-c2ccc(CNc3cnc4ccccc4c3)cn2)s1 | – | – | – | – | 4800 nM | 555 nM | 438 nM | 8 nM | 2700 nM | 683 nM | Active | – | – | – | – |
| CCSC(=S)SCC(=O)c1ccc(C)cc1 | – | – | – | – | 4800 nM | 6990 nM | 1250 nM | 375 nM | – | 81200 nM | Active | Active | Active | – | – |
| CCSC(=S)SCC(=O)c1ccc(NS(=O)(=O)c2ccc(Cl)cc2)cc1 | – | – | – | – | – | 2490 nM | 979 nM | 25 nM | 10400 nM | 1740 nM | – | – | – | – | – |
| CCSC(=S)SCC(=O)c1ccc(CC(=O)NCc2ccccc2)s1 | – | – | – | – | 2400 nM | 762 nM | 250 nM | 38 nM | 710 nM | 9840 nM | – | – | – | Active | Active |
| CCOC(=O)SCC(=O)c1ccc(OC)cc1 | – | – | – | – | – | 21200 nM | 5360 nM | 2810 nM | 18500 nM | 9790 nM | – | – | – | – | – |
| CCSC(=S)SCC(=O)c1cccc(NC(=O)c2cnc3ccccc3c2)c1 | – | – | – | – | – | 592 nM | 89 nM | 36 nM | 9610 nM | 483 nM | – | – | – | – | – |
| CCSC(=S)SCC(=O)c1ccc(C(=O)NCc2cc(C)cc(C)c2)s1 | – | – | – | – | – | 587 nM | 396 nM | 15 nM | 31300 nM | 836 nM | – | – | – | – | – |
| CCSC(=S)SCC(=O)c1cccc(NS(=O)(=O)c2ccc(Cl)cc2)c1 | – | – | – | – | – | 3460 nM | 1250 nM | 48 nM | 46600 nM | 9080 nM | – | – | – | – | – |
| CCNC(=S)SCC(=O)c1ccc(NC(C)=O)cc1 | – | – | – | – | – | 141 nM | 18 nM | 94 nM | 11000 nM | 1120 nM | – | – | – | – | – |
| CCSC(=S)SCC(=O)c1ccc(C(=O)NCc2ccccc2)cc1 | – | – | – | – | – | 5780 nM | 830 nM | 90 nM | 23900 nM | 1500 nM | – | – | – | – | – |
| CCSC(=S)SCC(=O)c1cccc(S(=O)(=O)N(C)c2ccc(OC)cc2)c1 | – | – | – | 43% | – | 5330 nM | 2040 nM | 110 nM | – | – | – | – | – | – | – |
| CCSC(=S)SCC(=O)c1ccc(OC)cc1 | – | – | – | – | – | 4560 nM | 1220 nM | 375 nM | 1960 nM | 4670 nM | – | – | – | – | – |
| CCCC(=S)SCC(=O)c1ccc(NC(C)=O)cc1 | – | – | – | – | – | 164 nM | 23 nM | 87 nM | 6410 nM | 1370 nM | – | – | – | – | – |
| CCCC(=S)SCC(=O)c1ccc(OC)cc1 | – | – | – | – | – | 422 nM | 110 nM | 123 nM | 5710 nM | 3410 nM | – | – | – | – | – |
| CCOC(=S)SCC(=O)c1ccc(NC(C)=O)cc1 | – | – | – | – | 2900 nM | 536 nM | 90 nM | 386 nM | 3610 nM | 26200 nM | Active | – | – | Active | Active |
| CCNC(=O)SCC(=O)c1ccc(OC)cc1 | – | – | – | – | – | 368 nM | 132 nM | 115 nM | 13300 nM | 3180 nM | – | – | – | – | – |
| CCSC(=S)SCC(=O)c1cccc(C(=O)Nc2ccccc2)c1 | – | – | – | – | – | 1670 nM | 517 nM | 124 nM | 2400 nM | 1230 nM | – | – | – | – | – |
| CCSC(=S)SCC(=O)c1ccc(NS(=O)(=O)c2ccccc2)cc1 | – | – | – | – | – | 1870 nM | 382 nM | 42 nM | 9040 nM | 800 nM | – | – | – | – | – |
| CCSC(=S)SCC(=O)c1ccc(CNC(C)=O)cc1 | – | – | – | – | – | 7120 nM | 346 nM | 719 nM | 17900 nM | 2070 nM | – | – | – | – | – |
| CCSC(=S)SCC(=O)c1cccc(C(=O)NCc2ccccc2)c1 | – | – | – | – | – | 672 nM | 195 nM | 49 nM | 13100 nM | 533 nM | – | – | – | – | – |

From ChEMBL document CHEMBL1155020, “Trithiocarbonates as a novel class of HDAC inhibitors: SAR studies, isoenzyme selectivity, and pharmacological profiles” (J Med Chem, 2008)
